These results are taken from ChEMBL document CHEMBL1145431, “Improved anti-osteoporosis potency and reduced endometrial membrane hyperplasia during hormone replacement therapy with estrogen-RGD peptide conjugates” (2007).

SMILES strings stand for the structures. Where a SMILES comes first, the peptide text is derived from it. The star is where a group is joined. X1 = C[C@]12CC[C@@H]3c4ccc(OCC(=O)*)cc4CC[C@H]3[C@@H]1CCC2O

Assay [1] has as its system Mus musculus. In words: Effect on phosphorus level in ovariectomized mouse at 0.1103 mmol/kg, ip once daily for 4 weeks. In kind it is functional. In a few lines: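 Female Kuiming mice (7 weeks, 30.7 ± 3.1 g) ovariectomized, sham group abdominorotomy. From day 5, i.p. once daily for 4 weeks at 110.3 × 10-3 mmol/kg in 0.5% CMC. Left femur cleaned, length measured, defatted in chloroform-methanol (2:1, 2 × 3 h), dried 120 °C 6 h for dry weight, ashed 800 °C 8 h. Mineral content = ash/dry weight. Ash dissolved in 6 N HCl and diluted. Ca by o-methylphenolphthalein complexone, P by molybdenum blue. Lungs and livers weighed directly.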

The subject of assay [2] is Mus musculus. In words: Effect on liver weight in mouse at 0.055 mmol/kg, ip. The class given is functional. In a few lines: (§1)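 Dose-response in OVX Kuiming mice, i.p. daily for 4 weeks in 0.5% CMC at 11.03, 55.15 or 110.3 × 10-3 mmol/kg. Left femur: length, then defatting, drying at 120 °C for 6 h (dry weight), ashing at 800 °C for 8 h. Ash/dry ratio gives mineral content. Ash Ca and P measured colorimetrically. Liver, lung and spleen weighed directly. n = 12, ANOVA.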

The subject of assay [3] is Mus musculus. Nature of the assay: Effect on femur length in recipient mouse at 0.011 mmol/kg, ip. The class given is functional. In a few lines:
as §1

The subject of assay [4] is Mus musculus. In words: Effect on serum ALP lavel in ovariectomized mouse at 0.1103 mmol/kg, ip once daily for 4 weeks. In kind it is functional. In a few lines:
(§2)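 OVX Kuiming mice dosed i.p. daily for 4 weeks in 0.5% CMC. Blood taken retro-orbitally on the day after the last dose, stood 30 min, spun at 3000 g for 20 min, serum stored at -20 °C. Calcium by o-methylphenolphthalein complexone, phosphorus by molybdenum blue, ALP by activity with disodium phenylphosphate substrate.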

Assay [5] has as its system Mus musculus. In words: Effect on femur ash weight in recipient mouse at 0.055 mmol/kg, ip. In kind it is functional. In a few lines:
as §1

The subject of assay [6] is Mus musculus. Nature of the assay: Effect on spleen weight in mouse at 0.1103 mmol/kg, po. In kind it is functional. In a few lines:
(§3)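 Female Kuiming mice (7 weeks old, 30.7 ± 3.1 g) under abdominal OVX, sham group abdominorotomy only. From day 5 after surgery, dosed orally once daily for 4 weeks at 110.3 × 10-3 mmol/kg in 0.5% CMC (0.2 mL), vehicle group CMC alone. Blood drawn retro-orbitally, then left femur and organs removed under pentobarbital (40.0 mg/kg, i.p.).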

The subject of assay [7] is Mus musculus. In words: Effect on mineral level in mouse femur at 0.055 mmol/kg, ip. The class given is functional. In a few lines:
as §1

In assay [8] the test system is Mus musculus. In words: Effect on uterus weight in mouse at 0.1103 mmol/kg, po. The class given is functional.
For assay [9], the system named is Mus musculus. In words: Effect on spleen weight in mouse at 0.011 mmol/kg, ip. In kind it is functional. In a few lines:
as §1

Assay [10] has as its system Mus musculus. In words: Effect on femur length in recipient mouse at 0.055 mmol/kg, ip. In kind it is functional. In a few lines:
as §1

Assay [11] relates to Mus musculus. Nature of the assay: Effect on calcium level in mouse at 0.1103 mmol/kg, po. In kind it is functional. In a few lines: as §3
Assay [12] relates to Mus musculus. Nature of the assay: Effect on lung weight in mouse at 0.1103 mmol/kg, po. In kind it is functional. In a few lines: as §3
For assay [13], the system named is Mus musculus. In words: Effect on dry weight of femurs in mouse at 0.1103 mmol/kg, po. The class given is functional, Femur. In a few lines: as §3
Assay [14] relates to Mus musculus. Nature of the assay: Effect on serum phosphorous level in mouse at 0.055 mmol/kg, ip. The class given is functional. In a few lines:
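Dose-response in OVX Kuiming mice, i.p. daily for 4 weeks in 0.5% CMC at 11.03, 55.15 or 110.3 × 10-3 mmol/kg. Serum from retro-orbital blood (3000 g, 20 min). Calcium by o-methylphenolphthalein complexone, phosphorus by molybdenum blue, ALP by activity on disodium phenylphosphate. n = 12, ANOVA.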

The subject of assay [15] is Mus musculus. In words: Effect on serum phosphorus level in ovariectomized mouse at 0.1103 mmol/kg, ip once daily for 4 weeks. In kind it is functional. In a few lines:
as §2

Assay [16] deals with Mus musculus. In words: Effect on mineral level in mouse femur at 0.011 mmol/kg, ip. In kind it is functional. The following applies: in the assay text read “0.11 mmol/kg” for “0.011 mmol/kg”. In a few lines: as §1
Assay [17] deals with Mus musculus. In words: Effect on serum ALP level in mouse at 0.1103 mmol/kg, po. The class given is functional. In a few lines:
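Oral OVX Kuiming mouse model, dosed daily for 4 weeks at 110.3 × 10-3 mmol/kg in 0.5% CMC. Retro-orbital blood stood 30 min at room temperature and was spun at 3000 g for 20 min. Serum kept at -20 °C. Calcium read by o-methylphenolphthalein complexone, phosphorus by molybdenum blue, ALP by activity on disodium phenylphosphate substrate.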

Assay [18] has as its system Mus musculus. In words: Effect on lung weight in mouse at 0.055 mmol/kg, ip. In kind it is functional. In a few lines:
as §1

For assay [19], the system named is Mus musculus. Nature of the assay: Effect on phosphorous level in mouse femur at 0.055 mmol/kg, ip. In kind it is functional. In a few lines:
as §1

Assay [20] relates to Mus musculus. In words: Effect on serum ALP level in mouse at 0.1103 mmol/kg, ip. In kind it is functional. In a few lines: as §2
Assay [21] deals with Mus musculus. In words: Effect on phosphorous level in mouse femur at 0.011 mmol/kg, ip. In kind it is functional. The following applies: in the assay text read “0.11 mmol/kg” for “0.011 mmol/kg”. In a few lines: as §1

As to `CC(C)[C@H](NC(=O)[C@H](CC(=O)O)NC(=O)CNC(=O)[C@H](CCCNC(=N)N)NC(=O)COc1ccc2c(c1)CC[C@@H]1[C@@H]2CC[C@]2(C)C(O)CC[C@@H]12)C(=O)O` (stereo partly specified) (X1-RGDV-OH), the Activity in the assay on Mus musculus [1] was determined as 24.991%; in the assay with Mus musculus [2] it was 1.462 g; in the assay on Mus musculus [3], 1.64 cm; with Mus musculus [4] it was 30.514 U/L; in the assay with Mus musculus [5], 32.3 mg; in the assay with Mus musculus [6], 134 mg. In addition, the Activity amounted to 40.7 mg in the assay on Mus musculus [8]; 156 mg with Mus musculus [9]; 1.643 cm in the assay on Mus musculus [10]; 52.197% in the assay with Mus musculus [11]; 163 mg with Mus musculus [12]; 68.4 mg with Mus musculus [13]. The Activity came out at 1.586 mmol/L in the assay with Mus musculus [14]; 1.6 mmol/L with Mus musculus [15]; 34.521 U/L in the assay on Mus musculus [17]; 179 mg with Mus musculus [18]; 24.315% with Mus musculus [19]; 30.5 U/L with Mus musculus [20]. Also, the Ratio with Mus musculus [7] is 0.539; with Mus musculus [16] it was 0.63.

For `C[C@]12CC[C@@H]3c4ccc(OCC(=O)N[C@@H](CCCNC(=N)N)C(=O)NCC(=O)N[C@@H](CC(=O)O)C(=O)N[C@@H](CO)C(=O)O)cc4CC[C@H]3[C@@H]1CCC2O` (stereo partly specified) (X1-RGDS-OH), the Activity amounted to 24.949% in the assay on Mus musculus [1]; 1.397 g with Mus musculus [2]; 1.642 cm in the assay with Mus musculus [3]; 31.429 U/L in the assay with Mus musculus [4]; 31.6 mg with Mus musculus [5]; 138 mg in the assay with Mus musculus [6]. Besides, the Activity is 43.2 mg with Mus musculus [8]; 125 mg in the assay with Mus musculus [9]; 1.622 cm with Mus musculus [10]; 51.988% with Mus musculus [11]; 166 mg in the assay with Mus musculus [12]; 68.6 mg with Mus musculus [13]. In addition, the Activity was found to be 1.607 mmol/L in the assay on Mus musculus [14]; 1.599 mmol/L in the assay on Mus musculus [15]; 35.211 U/L in the assay on Mus musculus [17]; 167 mg in the assay with Mus musculus [18]; 24.274% in the assay on Mus musculus [19]; 31.4 U/L with Mus musculus [20]. For the same compound, the Ratio with Mus musculus [7] came out at 0.479; in the assay with Mus musculus [16], 0.582.

`C[C@]12CC[C@@H]3c4ccc(OCC(=O)N[C@@H](CCCNC(=N)N)C(=O)NCC(=O)N[C@@H](CC(=O)O)C(=O)N[C@@H](Cc5ccccc5)C(=O)O)cc4CC[C@H]3[C@@H]1CCC2O` (stereo partly specified) (X1-RGDF-OH): the Activity turned out to be 25.46% in the assay on Mus musculus [1]; 1.407 g in the assay with Mus musculus [2]; 1.623 cm with Mus musculus [3]; 31.529 U/L in the assay on Mus musculus [4]; 31.6 mg in the assay with Mus musculus [5]; 135 mg in the assay on Mus musculus [6]. Further, the Activity in the assay with Mus musculus [8] came out at 47.5 mg; in the assay on Mus musculus [9], 145 mg; in the assay on Mus musculus [10], 1.624 cm; in the assay on Mus musculus [11], 53.001%; in the assay with Mus musculus [12], 165 mg; in the assay with Mus musculus [13], 63.1 mg. Further, the Activity is on record as 1.602 mmol/L with Mus musculus [14]; 1.605 mmol/L in the assay with Mus musculus [15]; 33.7 U/L in the assay on Mus musculus [17]; 25.46% with Mus musculus [21]; 155 mg in the assay with Mus musculus [18]; 24.845% in the assay with Mus musculus [19]. In the assay with Mus musculus [20], this compound returned an Activity of 31.5 U/L. For the same compound, the Ratio in the assay on Mus musculus [7] was determined as 0.504; with Mus musculus [16], 0.585.
